Experiment [1] has as its system B16. Kind of experiment: Cytotoxic activity against solid tumor, B16 (murine melanoma) Concentration of agent required to reduce cell viability by 90%. It is filed as functional. The note with it: Mus musculus. An outline of the steps:
(§1)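 Modified MTT assay. Cells seeded per well with graded drug: CHO 2.5 × 10^3, B16 5 × 10^3, P388 and LLC 10^4, HL-60 and LoVo 5 × 10^4. After 68 h, MTT (2.5 mg/mL) added for 4 h at 37 °C. Formazan dissolved in DMSO and A550 read. Inhibition taken as fractional A550 decrease vs control. IC50/IC90 from Chou's median-effect equation.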

Experiment [2] concerns B16. Briefly: Cytotoxic activity against solid tumor, B16 (murine melanoma) Concentration of agent required to reduce cell viability by 50%. It is filed as functional, cell-based. The note with it: Mus musculus. An outline of the steps:
as §1

Experiment [3] relates to CHO. Kind of experiment: Cytotoxic activity against solid tumor, CHO (Chinese hamster ovaric carcinoma) Concentration of agent required to reduce cell viability by 50%. The format is functional, cell-based. The settings on record: Cricetulus griseus. An outline of the steps:
as §1

Experiment [4] has as its system CHO. Kind of experiment: Cytotoxic activity against solid tumor, CHO (Chinese hamster ovaric carcinoma) Concentration of agent required to reduce cell viability by 90%. It is filed as functional. The settings on record: Cricetulus griseus. In outline:
as §1

The test system of experiment [5] is HL-60. Kind of experiment: Cytotoxic activity against Human promyelocytic Leukemia HL-60 Concentration of agent required to reduce cell viability by 90%. It is filed as functional. In outline:
as §1

Experiment [6] concerns HL-60. Kind of experiment: Relative cytotoxicity against Human promyelocytic Leukemia(HL-60) cells; Value is in range, activity expressed as IC90. It is filed as functional. An outline of the steps: (§2)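 Second-stage assay on HL-60 (5 × 10^4/well) and soybean-agglutinin-negative mononuclear marrow cells (5 × 10^5/well) from six healthy donors. Four wells per concentration, 48 h at 37 °C, then [125I]iododeoxyuridine plus fluorodeoxyuridine for 18 h. Inhibition from fractional uptake decrease; IC50/IC90 by median-effect equation. Ranges are antilog(mean log ± 2SD); ratios use mean antilogs.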

Experiment [7] concerns HL-60. Kind of experiment: Cytotoxic activity against Human promyelocytic Leukemia HL-60 Concentration of agent required to reduce cell viability by 50%. It is filed as functional, cell-based. In outline: as §1
The test system of experiment [8] is HL-60. Briefly: Relative cytotoxicity against Human promyelocytic Leukemia(HL-60) cells; Value is in range, activity expressed as IC50. It is filed as functional, cell-based. In outline:
as §2

For experiment [9], the species on record is Homo sapiens. Kind of experiment: Relative cytotoxicity against Human bone marrow samples; Value is in range, activity expressed as IC50. The format is functional. An outline of the steps: as §2
For experiment [10], the species on record is Homo sapiens. Kind of experiment: Relative cytotoxicity against Human bone marrow samples; Value is in range, activity expressed as IC90. It is filed as functional. In outline: as §2
Experiment [11] has as its system LoVo. Kind of experiment: Cytotoxic activity against solid tumor, LoVo, (human colon adenocarcinoma) Concentration of agent required to reduce cell viability by 90%. The format is functional. An outline of the steps: as §1
Experiment [12] has as its system LoVo. Kind of experiment: Cytotoxic activity against solid tumor, LoVo, (human colon adenocarcinoma) Concentration of agent required to reduce cell viability by 50%. The format is functional, cell-based. An outline of the steps: as §1
The subject of experiment [13] is Lewis lung carcinoma cell line. Kind of experiment: Cytotoxic activity against solid tumor LLC(Lewis lung carcinoma), concentration of agent required to reduce cell viability by 50%. The format is functional, cell-based. The note with it: Mus musculus. In outline: as §1
Experiment [14] deals with Lewis lung carcinoma cell line. Kind of experiment: Cytotoxic activity against solid tumor LLC(Lewis lung carcinoma), concentration of agent required to reduce cell viability by 90%. It is filed as functional. The note with it: Mus musculus. In outline:
as §1

For experiment [15], the system named is P388. Kind of experiment: Cytotoxic activity against Murine Lymphocytic Leukemia P388 Concentration of agent required to reduce cell viability by 50%. The settings on record: Mus musculus. The format is functional, cell-based. In outline:
as §1

Experiment [16] deals with P388. Briefly: Cytotoxic activity Murine Lymphocytic Leukemia P388 Concentration of agent required to reduce cell viability by 90%. It is filed as functional. The note with it: Mus musculus. An outline of the steps:
as §1

The subject of experiment [17] is P388. Kind of experiment: In vivo antitumor activity against Murine P388 Leukemia at 25 mg/kg dose;(Median survival time of treated mice)/(median survival time of controls) x100. The format is functional, Mus musculus. An outline of the steps: (§3)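 Female BD2F1 mice (8 weeks, 20-22 g), eight per group, given 10^5 P388 cells ip on day 0. From 24 h later, drug was given ip once daily for 9 days as a micronized suspension in 0.5% carboxymethylcellulose. Deaths were recorded daily over a 33-day study. %T/C = median survival time of treated / median survival time of controls × 100; >125 taken as significant.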

For experiment [18], the system named is P388. Kind of experiment: In vivo antitumor activity against Murine P388 Leukemia at 50 mg/kg dose;(Median survival time of treated mice)/(median survival time of controls) x100. The format is functional, Mus musculus. An outline of the steps: as §3
Experiment [19] has as its system P388. Briefly: In vivo antitumor activity against Murine P388 Leukemia at 75 mg/kg dose;(Median survival time of treated mice)/(median survival time of controls) x100. It is filed as functional, Mus musculus. An outline of the steps:
as §3

In experiment [20] the test system is P388. Briefly: In vivo antitumor activity against Murine P388 Leukemia at 100 mg/kg dose;(Median survival time of treated mice)/(median survival time of controls) x100. The format is functional, Mus musculus. In outline:
as §3

A short description of experiment [21]: Ratio of antilog(mean log IC90 in bone marrow sample) and antolog(mean log IC90) in HL-60). It is filed as functional. An outline of the steps:
as §2

A short description of experiment [22]: Ratio of antilog(mean log IC50 in bone marrow sample) and antolog(mean log IC50) in HL-60). It is filed as functional. An outline of the steps:
as §2

Experiment [23] in a line: Ratio of antilog(mean log IC50 in bone marrow sample) and antolog(mean log IC90) in HL-60). It is filed as functional. In outline: as §2
Experiment [24] concerns B16. Briefly: Cytotoxic activity against solid tumor, B16 (murine melanoma) concentration of agent required to reduce cell viability by 50%. The format is functional, cell-based. The settings on record: Mus musculus. In outline:
as §1

In experiment [25] the test system is B16. Kind of experiment: Cytotoxic activity against solid tumor, B16 (murine melanoma) concentration of agent required to reduce cell viability by 90%. It is filed as functional. The note with it: Mus musculus. An outline of the steps:
as §1

In experiment [26] the test system is CHO. Kind of experiment: Cytotoxic activity against solid tumor, CHO (Chinese hamster ovaric carcinoma) concentration of agent required to reduce cell viability by 50%. It is filed as functional, cell-based. The note with it: Cricetulus griseus. An outline of the steps: as §1
Experiment [27] relates to CHO. Kind of experiment: Cytotoxic activity against solid tumor, CHO (Chinese hamster ovaric carcinoma) concentration of agent required to reduce cell viability by 90%. It is filed as functional. The note with it: Cricetulus griseus. In outline: as §1
For experiment [28], the system named is HL-60. Kind of experiment: Cytotoxic activity against human promyelocytic leukemia HL-60 concentration of agent required to reduce cell viability by 90%. The format is functional. In outline:
as §1

The test system of experiment [29] is HL-60. Briefly: (§4) Relative cytotoxicity against human promyelocytic leukemia(HL-60) cells. The format is functional. In outline:
as §2

In experiment [30] the test system is HL-60. Briefly: Cytotoxic activity against human promyelocytic leukemia HL-60 concentration of agent required to reduce cell viability by 50%. The format is functional, cell-based. In outline: as §1
The subject of experiment [31] is HL-60. The description is as §4. It is filed as functional, cell-based. An outline of the steps:
as §2

For experiment [32], the species on record is Homo sapiens. Briefly: Relative cytotoxicity against human bone marrow samples. It is filed as functional. An outline of the steps: as §2
Experiment [33] relates to LoVo. Kind of experiment: Cytotoxic activity against solid tumor, LoVo, (human colon adenocarcinoma) concentration of agent required to reduce cell viability by 50%. The format is functional, cell-based. In outline:
as §1

The test system of experiment [34] is LoVo. Briefly: Cytotoxic activity against solid tumor, LoVo, (human colon adenocarcinoma) concentration of agent required to reduce cell viability by 90%. The format is functional. In outline:
as §1

In experiment [35] the test system is P388. Kind of experiment: Cytotoxic activity against murine lymphocytic leukemia P388 concentration of agent required to reduce cell viability by 50%. The settings on record: Mus musculus. The format is functional, cell-based. An outline of the steps: as §1
The test system of experiment [36] is P388. Briefly: Cytotoxic activity against murine lymphocytic leukemia P388 concentration of agent required to reduce cell viability by 90%. It is filed as functional. The note with it: Mus musculus. An outline of the steps: as §1
Experiment [37] in a line: Ratio of cytotoxicity of compound towards bone marrow sample and to that of HL-60 was determined as IC50BM/IC50HL. The format is functional. An outline of the steps:
as §2

A short description of experiment [38]: Ratio of cytotoxicity of compound towards bone marrow sample and to that of HL-60 was determined as IC50BM/IC90HL. The format is functional. In outline:
as §2

The nature of experiment [39]: Ratio of cytotoxicity of compound towards bone marrow sample and to that of HL-60 was determined as IC90BM/IC90HL. It is filed as functional. In outline:
as §2

The test system of experiment [40] is bone marrow cells (human). Briefly: Relative cytotoxicity against Human bone marrow samples; Value is in range, activity expressed as IC90.
Experiment [41] relates to bone marrow cells (human). Kind of experiment: Relative cytotoxicity against Human bone marrow samples; Value is in range, activity expressed as IC50.

One may read the IC90 as the concentration at which the effect reaches the 90% level. Read a high IC90 as weaker potency. A word on the IC50: it is the concentration at which inhibition is half-maximal. Low values mean higher potency, high ones lower potency. One may read the T/C as the ratio of treated to control. As for `CCN(CC)CCn1c2cc(Cl)c(N)cc2c(=O)c2c(O)cc(O)cc21`, the IC90 in [1] worked out at 5.9 µM; in experiment [4], 6.3 µM; in [5], 10 µM; in experiment [6], 5.74 µM; in experiment [10], 6.46 µM; in experiment [11], 14 µM. Also, the IC90 in [14] was determined as 11 µM; in experiment [16], 3.5 µM. In addition, the IC50 in [2] came out at 1 µM; in [3], 1.5 µM; in experiment [7], 3.9 µM; in experiment [8] it was 3.61 µM; in experiment [9], 1.52 µM; in [12], 5.4 µM. In addition, the IC50 in [13] turned out to be 3.6 µM; in [15] it was 1.4 µM. In addition, the T/C in experiment [17] is 105%; in [18], 109%; in experiment [19], 110%; in experiment [20], 111%. In addition, the Ratio turned out to be 0.7 in [21], 0.3 in experiment [22] and 0.2 in experiment [23].

As to `COc1cc([C@@H]2c3cc4c(cc3[C@@H](O[C@@H]3O[C@@H]5CO[C@@H](C)O[C@H]5[C@H](O)[C@H]3O)[C@H]3COC(=O)[C@H]23)OCO4)cc(OC)c1O` [ETOPOSIDE], the IC50 in experiment [24] came out at 0.32 µM; in experiment [26] it was 0.35 µM; in experiment [30], 1.2 µM; in experiment [31], 0.367 µM; in experiment [32], 0.99 µM; in experiment [33], 2.3 µM. For the same molecule, the IC50 is 1.1 µM in experiment [13] and 0.24 µM in experiment [35]. In addition, the IC90 stood at 1.9 µM in experiment [25]; 7.7 µM in experiment [27]; 3.1 µM in [28]; 0.73 µM in experiment [29]; 7.02 µM in experiment [32]; 44 µM in experiment [34]. Moreover, the IC90 in experiment [14] was found to be 4.5 µM; in experiment [36] it was 0.63 µM. Further, the figures for the Ratio in experiment [37], in experiment [38] and in experiment [39] were 1.8, 0.9 and 5.6, respectively.

As to `O=C1c2c(O)ccc(O)c2C(=O)c2c(NCCNCCO)ccc(NCCNCCO)c21` [MITOXANTRONE], the IC90 in experiment [6] was 8.03 µM; in experiment [40], 38.7 µM. For the same molecule, the IC50 in experiment [8] came out at 3.35 µM; in experiment [41] it was 27.6 µM. For the same molecule, the Ratio came out at 11.6 in [21], 4.8 in experiment [22] and 2.1 in experiment [23].

With `CCn1c2cc(N3CCN(C)CC3)c(N)cc2c(=O)c2c(O)cc(OC)cc21`, the IC50 in [24] worked out at 8.6 µM; in experiment [3], 6 µM; in experiment [30], 17 µM; in experiment [31], 19.1 µM; in experiment [32], 10.7 µM; in experiment [33], 10 µM. Besides, the IC50 in experiment [13] worked out at 9.3 µM; in experiment [35], 2.9 µM. The IC90 in experiment [1] stood at 12 µM; in experiment [27], 11 µM; in experiment [28], 24 µM; in [29] it was 22.9 µM; in experiment [32], 89.1 µM; in [34], 15 µM. Also, the IC90 was 11 µM in experiment [14] and 8.9 µM in experiment [36]. Further, the Ratio in [37] came out at 0.4; in experiment [38], 0.4; in experiment [39] it was 2.7.

Source of the values: ChEMBL document CHEMBL1132240, “Design and synthesis of modified quinolones as antitumoral acridones” (J Med Chem, 1999).
